ChEMBL document CHEMBL1649383, “Mode of action of epoxyphomalins A and B and characterization of related metabolites from the marine-derived fungus Paraconiothyrium sp” (J Nat Prod, 2010)
In brackets after ≈: the same amount, converted by molar mass.

How the values were obtained:
[1] = Cytotoxicity against human PAXF 1657L cells at 0.001 ug/ml relative to control; type: functional
[2] = Cytotoxicity against human GXF251L cells at 0.1 ug/ml relative to control; type: functional
[3] = Cytotoxicity against human LXFL 1121L cells at 0.001 ug/ml relative to control; type: functional
PANC-1 = assay: Cytotoxicity against human PANC1 cells at 0.1 ug/ml relative to control; type: functional
[4] = Cytotoxicity against human RXF 944L cells; type: functional, cell-based
Summary of the method: (§1)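 Monolayer cell survival and proliferation assay run across a panel of 36 human tumor cell lines, with IC50 determined from the resulting growth data.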

[5] = Cytotoxicity against human RXF 1781L cells at 0.01 ug/ml relative to control; type: functional
SF-268 [6] = assay: Cytotoxicity against human SF268 cells at 0.1 ug/ml relative to control; type: functional
LNCaP [7] = assay: Cytotoxicity against human LNCAP cells at 0.001 ug/ml relative to control; type: functional
DU-145 = assay: Cytotoxicity against human DU145 cells at 1 ug/ml relative to control; type: functional
[8] = Cytotoxicity against human HNXF 536L cells at 1 ug/ml relative to control; type: functional
HT-29 [9] = assay: Cytotoxicity against human HT-29 cells at 1 ug/ml relative to control; type: functional
MCF7 [10] = assay: Cytotoxicity against human MCF7 cells at 0.01 ug/ml relative to control; type: functional
[11] = Cytotoxicity against human MEXF 520L cells at 0.1 ug/ml relative to control; type: functional
[12] = Cytotoxicity against human PXF 1752L cells at 10 ug/ml relative to control; type: functional
T-24 [13] = assay: Cytotoxicity against human T24 cells at 0.1 ug/ml relative to control; type: functional
[14] = Cytotoxicity against human LXFA 526L cells at 1 ug/ml relative to control; type: functional
[15] = Cytotoxicity against human HNXF 536L cells at 0.01 ug/ml relative to control; type: functional
HCT-116 = assay: Cytotoxicity against human HCT116 cells at 10 ug/ml relative to control; type: functional
[16] = Cytotoxicity against human LXFA 629L cells; type: functional, cell-based
Summary of the method: (§2)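 Monolayer cell survival and proliferation assay run across a panel of 36 human tumour cell lines; IC50 values determined.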

[17] = Cytotoxicity against human LXFL 529L cells at 0.001 ug/ml relative to control; type: functional
[18] = Cytotoxicity against human MAXF 401NL cells; type: functional, cell-based; summary of the method: as §2
[19] = Cytotoxicity against human BXF 1218L cells at 10 ug/ml relative to control; type: functional
MCF7 [20] = assay: Cytotoxicity against human MCF7 cells at 0.1 ug/ml relative to control; type: functional
LNCaP [21] = assay: Cytotoxicity against human LNCAP cells at 0.1 ug/ml relative to control; type: functional
[22] = Cytotoxicity against human RXF 393NL cells; type: functional, cell-based; summary of the method: as §1
[23] = Cytotoxicity against human UXF 1138L cells at 0.001 ug/ml relative to control; type: functional
T-24 [24] = assay: Cytotoxicity against human T24 cells; type: functional, cell-based; summary of the method: as §1
[25] = Cytotoxicity against human OVXF 899L cells at 0.01 ug/ml relative to control; type: functional
OVCAR-3 [26] = assay: Cytotoxicity against human OVCAR3 cells; type: functional, cell-based; summary of the method: as §1
[27] = Cytotoxicity against human CNXF 498NL cells at 10 ug/ml relative to control; type: functional
[28] = Cytotoxicity against human OVXF 1619L cells at 1 ug/ml relative to control; type: functional
[29] = Cytotoxicity against human MEXF 462NL cells at 1 ug/ml relative to control; type: functional
[30] = Cytotoxicity against human OVXF 899L cells at 0.1 ug/ml relative to control; type: functional
NCI-H460 = assay: Cytotoxicity against human H460 cells at 10 ug/ml relative to control; type: functional
OVCAR-3 [31] = assay: Cytotoxicity against human OVCAR3 cells at 0.1 ug/ml relative to control; type: functional
[32] = Cytotoxicity against human RXF 944L cells at 0.1 ug/ml relative to control; type: functional
[33] = Cytotoxicity against human HNXF 536L cells at 10 ug/ml relative to control; type: functional
[34] = Cytotoxicity against human BXF 1218L cells at 1 ug/ml relative to control; type: functional
[35] = Cytotoxicity against human MEXF 462NL cells; type: functional, cell-based; summary of the method: as §1
[36] = Cytotoxicity against human PAXF 1657L cells at 0.01 ug/ml relative to control; type: functional
[37] = Cytotoxicity against human LXFL 1121L cells at 0.1 ug/ml relative to control; type: functional
HT-29 [38] = assay: Cytotoxicity against human HT-29 cells; type: functional, cell-based
Summary of the method: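 Monolayer cell survival and proliferation assay, run within a panel of 36 human tumor cell lines; IC50 determined per cell line.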

[39] = Cytotoxicity against human PAXF 1657L cells; type: functional, cell-based; summary of the method: as §1
[40] = Cytotoxicity against human UXF 1138L cells; type: functional, cell-based; summary of the method: as §1
[41] = Cytotoxicity against human RXF 486L cells at 1 ug/ml relative to control; type: functional
SF-268 [42] = assay: Cytotoxicity against human SF268 cells at 0.01 ug/ml relative to control; type: functional
T-24 [43] = assay: Cytotoxicity against human T24 cells at 1 ug/ml relative to control; type: functional
MCF7 [44] = assay: Cytotoxicity against human MCF7 cells; type: functional, cell-based; summary of the method: as §2
[45] = Cytotoxicity against human LXFL 529L cells at 0.01 ug/ml relative to control; type: functional
[46] = Cytotoxicity against human OVXF 1619L cells at 0.001 ug/ml relative to control; type: functional
[47] = Cytotoxicity against human RXF 393NL cells at 1 ug/ml relative to control; type: functional
[48] = Cytotoxicity against human MEXF 462NL cells at 0.001 ug/ml relative to control; type: functional
T-24 [49] = assay: Cytotoxicity against human T24 cells at 10 ug/ml relative to control; type: functional
[50] = Cytotoxicity against human LXFL 529L cells at 10 ug/ml relative to control; type: functional
SF-268 [51] = assay: Cytotoxicity against human SF268 cells; type: functional, cell-based; summary of the method: as §1

Q: What does the source list for C=C1[C@@H](O)[C@H]2O[C@@]2(C[C@H]2C(C)=CC[C@H]3C(C)(C)CCC[C@]23C)[C@@H](O)[C@H]1O [EPOXYPHOLAMIN D]?
A: Activity [1]: 100%; Activity [2]: 112%; Activity [3]: 116%; Activity (PANC-1): 97%; IC50 [4]: 10.8 µM; IC70 [4]: 6.58 µg/mL (≈ 18.1 µM); IC90 [4]: 11.1 µg/mL (≈ 30.6 µM); Activity [5]: 95%; Activity (SF-268 [6]): 82%; Activity (LNCaP [7]): 82%; Activity (DU-145): 90%; Activity [8]: 88%; Activity (HT-29 [9]): 121%; Activity (MCF7 [10]): 102%; Activity [11]: 92%; Activity [12]: 13%; Activity (T-24 [13]): 104%; Activity [14]: 119%; Activity [15]: 76%; Activity (HCT-116): 4%; IC50 [16]: 3.2 µM; IC70 [16]: 3.08 µg/mL (≈ 8.51 µM); IC90 [16]: 8.22 µg/mL (≈ 22.7 µM); Activity [17]: 99%; IC50 [18]: 2.57 µM; IC70 [18]: 3.16 µg/mL (≈ 8.72 µM); IC90 [18]: 11.4 µg/mL (≈ 31.3 µM); Activity [19]: 17%; Activity (MCF7 [20]): 96%; Activity (LNCaP [21]): 103%; IC50 [22]: 11.8 µM; IC70 [22]: 6.53 µg/mL (≈ 18 µM); IC90 [22]: 10 µg/mL (≈ 27.6 µM); Activity [23]: 96%; IC50 (T-24 [24]): 12 µM; IC70 (T-24 [24]): 6.41 µg/mL (≈ 17.7 µM); IC90 (T-24 [24]): 9.44 µg/mL (≈ 26 µM); Activity [25]: 104%; IC50 (OVCAR-3 [26]): 1.96 µM; IC70 (OVCAR-3 [26]): 2.71 µg/mL (≈ 7.48 µM); IC90 (OVCAR-3 [26]): 12.6 µg/mL (≈ 34.7 µM); Activity [27]: 4%; Activity [28]: 103%; Activity [29]: 68%; Activity [30]: 97%; Activity (NCI-H460): 3%; Activity (OVCAR-3 [31]): 91%; Activity [32]: 95%; Activity [33]: 5%; Activity [34]: 29%; IC50 [35]: 5.79 µM; IC70 [35]: 4.77 µg/mL (≈ 13.2 µM); IC90 [35]: 10.9 µg/mL (≈ 30 µM); Activity [36]: 103%; Activity [37]: 146%; IC50 (HT-29 [38]): 10.8 µM; IC70 (HT-29 [38]): 5.73 µg/mL (≈ 15.8 µM); IC90 (HT-29 [38]): 8.41 µg/mL (≈ 23.2 µM); IC50 [39]: 6.32 µM; IC70 [39]: 4.7 µg/mL (≈ 13 µM); IC90 [39]: 9.65 µg/mL (≈ 26.6 µM); IC50 [40]: 6.15 µM; IC70 [40]: 4.64 µg/mL (≈ 12.8 µM); IC90 [40]: 9.64 µg/mL (≈ 26.6 µM); Activity [41]: 82%; Activity (SF-268 [42]): 97%; Activity (T-24 [43]): 126%; IC50 (MCF7 [44]): 5.32 µM; IC70 (MCF7 [44]): 4.01 µg/mL (≈ 11.1 µM); IC90 (MCF7 [44]): 8.33 µg/mL (≈ 23 µM); Activity [45]: 99%; Activity [46]: 122%; Activity [47]: 118%; Activity [48]: 133%; Activity (T-24 [49]): 7%; Activity [50]: 14%; IC50 (SF-268 [51]): 10.4 µM; IC70 (SF-268 [51]): 5.62 µg/mL (≈ 15.5 µM); IC90 (SF-268 [51]): 8.36 µg/mL (≈ 23.1 µM)
